Screening results deposited in PubChem BioAssay by Broad Institute.
Compounds with a hit are over-represented: about 2.8% of the library has one in this group of screens.
CAL PDZ FP-1 – CAL PDZ peptide-binding inhibitors, primary screen, biochemical, fluorescence polarization, Cer-tagged CAL PDZ, HTS | Golgi-associated PDZ and coiled-coil motif-containing protein (Homo sapiens), Q9HD26 | purified CAL PDZ, TMR-peptide fluorescence polarization, 1 h | inhibition, % at 20 µM | actives 0.02% (n = 330,000) | AID 504414, 2011;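 active means highest replicate inhibition of at least 40%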;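 further: plate controls were DMSO neutral control wells for no effect and unlabeled competitor peptide control wells for full effect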
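Test system: tagged CAL PDZ domain / Buffer or medium: sodium phosphate/NaCl buffer pH 7.4 with TCEP, IgG, Thesit / Reagent: TMR-labelled reporter peptide T*-PRC34 bound in PDZ groove / Compound dosing: single point, 20 µM / Schedule: 1 h incubation at room temperature before polarization reading / Technique: fluorescence polarization (mP) / Benchmarks: unlabelled peptide, DMSO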
SR-BI DiI inh – inhibitors of SR-BI mediated HDL lipid uptake, primary screen, ldlA[mSR-BI] cells, fluorescence, single point. Scavenger receptor class B member 1 (Mus musculus), Q61009. ldlA[mSR-BI] CHO cells, DiI-HDL uptake fluorescence, 3 h. inhibition, % at 12.5 µM. actives 0.96% (n = 320,000);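 active means mean replicate inhibition of at least 70% and a set share of replicates each scoring 70 or more; inconclusive means meets just one of the two criteria; inactive means fails both criteria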;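 further: 0% = median of neutral control wells and 100% = median of positive control wells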
Target sequence (Q61009 whole entry, looked up): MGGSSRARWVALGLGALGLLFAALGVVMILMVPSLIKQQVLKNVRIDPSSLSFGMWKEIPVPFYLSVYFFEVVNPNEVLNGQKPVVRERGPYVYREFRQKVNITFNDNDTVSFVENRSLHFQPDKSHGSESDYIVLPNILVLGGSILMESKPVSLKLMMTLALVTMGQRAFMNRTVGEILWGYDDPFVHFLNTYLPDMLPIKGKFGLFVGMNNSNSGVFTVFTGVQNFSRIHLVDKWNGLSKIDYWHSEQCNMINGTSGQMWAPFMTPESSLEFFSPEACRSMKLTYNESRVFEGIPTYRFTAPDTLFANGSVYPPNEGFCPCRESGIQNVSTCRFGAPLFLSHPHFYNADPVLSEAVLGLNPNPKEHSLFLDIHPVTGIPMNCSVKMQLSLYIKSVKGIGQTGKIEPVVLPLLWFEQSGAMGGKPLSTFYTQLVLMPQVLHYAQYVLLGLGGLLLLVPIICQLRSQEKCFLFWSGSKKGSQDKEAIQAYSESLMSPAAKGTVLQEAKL
SR-BI uptake up – activators of SR-BI mediated DiI-HDL uptake, primary screen, ldlA[mSR-BI] CHO cells, DiI fluorescence. activation, % at 12.5 µM. 3 h; 100 = double the neutral-control signal. actives 0.096% (n = 320,000);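 active means mean replicate activation of at least 60% and every replicate at or above 60%; inconclusive means mean or all-replicate condition met, but not both; inactive means mean below 60% and not all replicates reaching 60%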;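 further: 0% = median plate neutral-control signal and 100% = twice that signal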
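Assay system: LDL receptor-deficient CHO ldlA cells overexpressing murine SR-BI / Medium: BSA-supplemented, HEPES-buffered Ham's F12, pH 7.4 / Probe or stimulus: DiI-labelled HDL at 10 µg/mL final / Timing: compound with DiI-HDL co-incubation, 3 h at 37 °C / Technique: bottom-read cell fluorescence after medium removal, ex 550/em 595 nm / Measure: HDL uptake via cellular fluorescence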
dFosB activator – activators of delta FosB homodimer, primary screen, biochemical, fluorescence polarization, TAMRA-CDK5 oligo, single point; purified delta FosB; percent of positive-control signal above neutral wells; activation, % at 25 µM; actives 0.99% (n = 340,000); AID 493131, 2011;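 active means mean activation above about 17%, with every replicate also reaching it, limit read from the data, passing the limit was not always enough; inconclusive means only one of the two conditions met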
CAL PDZ FP-2 – untagged CAL PDZ binding inhibitors, primary screen, biochemical, fluorescence polarization, HTS. Golgi-associated PDZ and coiled-coil motif-containing protein (Homo sapiens), Q9HD26. purified CAL PDZ, TMR-peptide fluorescence polarization, 1 h. inhibition, % at 24.9 µM. actives 0.92% (n = 300,000). AID 602252, 2012;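 active means mean inhibition of at least 30% with at least half of replicates also reaching 30%; inconclusive means no clear call, values can overlap the other calls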;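 further: 0% = DMSO neutral control and 100% = excess unlabeled competitor peptide PRC23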
* hit, by the source's call; u = inconclusive; x = no result given.

SMILES | CAL PDZ FP-1 | SR-BI DiI inh | SR-BI uptake up | dFosB activator | CAL PDZ FP-2
NC(=O)Cn1cnc2c(nnn2-c2ccc(F)cc2)c1=O | 0.4 | 3.4 | -3.4 | 4.3 | 3.9
O=C(NCc1ccco1)c1sc2cc(Cl)ccc2c1Cl | -2.6 | -2.0 | 2.0 | -7.3 | -2.6
O=c1c2ccccc2[nH]c(=S)n1Cc1cccnc1 | -1.3 | -16.6 | 16.6 | 1.0 | -2.7
O=C(CCN1C(=O)/C(=C/c2ccc(F)cc2)SC1=S)Nc1cccnc1 | -2.2 | x | x | 19.3* | -2.8
COc1ccc(C)cc1NC(=O)Nc1ccc(Br)cn1 | -0.3 | 3.2 | -3.2 | -1.1 | 46.4*
Cc1ccc(CNS(=O)(=O)c2cc3c4c(c2)CCN4C(=O)CC3)cc1 | -1.4 | 24.7 | -24.7 | 3.2 | -0.9
COc1cc(OC)cc(C(=O)N[C@H](C(=O)Nc2ccccc2N2CCOCC2)C(C)C)c1 | -0.3 | 1.0 | -1.0 | -5.2 | 38.8*
COc1ccc(S(=O)(=O)N2CCOCC2)cc1C(=O)NCC(c1ccccc1)c1ccccc1 | -0.7 | 13.9 | -13.9 | 1.4 | 42.0*
O=C(Nc1cccc(Br)c1)c1cc(=O)c2ccccc2o1 | -0.9 | -1.8 | 1.8 | 7.4 | 6.1
CCn1ccnc1CN1CCc2c([nH]c3ccccc23)C1C(C)(C)C (centres undefined) | -0.8 | -5.1 | 5.1 | 2.9 | 79.7*
O=C(NCC(=O)N1CCC2(CC1)NCCc1[nH]cnc12)c1cccc(Cl)c1 | -2.2 | -4.2 | 4.2 | 0.4 | -4.9
COc1ccc(NC(=O)c2cc([N+](=O)[O-])ccc2N2CCCC2)cc1 | -0.8 | 15.8 | -15.8 | 1.4 | 4.9
CCN(CC)CCNC(=O)c1ccc(NC(=O)C2CC(=O)N(CCc3ccc(OC)c(OC)c3)C2)cc1 (centres undefined) | -0.8 | -5.2 | 5.2 | 0.8 | 1.9
CCCCc1nc2cc(C(=O)N3CCCC(COC)C3)ccc2o1 (centres undefined) | -1.9 | -15.5 | 15.5 | -4.1 | -3.4
Cn1nnnc1SCC(=O)Nc1ncc(C(F)(F)F)cc1Cl | -1.9 | -0.9 | 0.9 | 3.9 | 0.4
O=C(Nc1ccc(N2CCN(C(=O)c3ccco3)CC2)cc1)c1ccc(Br)cc1 | -0.4 | u | -70.9 | 14.2 | -7.0
COc1ccc(C)cc1-n1c(SCC(=O)Nc2cc(C)on2)nc2sc(C)c(C)c2c1=O | x | -8.2 | 8.2 | -2.3 | 80.6*
O=C(N/N=C/c1cccc(F)c1)NC1CCCCC1 | -1.2 | -1.8 | 1.8 | -5.6 | 0.7
O=C(N/N=C/c1ccccc1O)c1ccncc1 | -0.7 | 47.8 | -47.8 | 1.1 | 1.8
CCOC(=O)c1ccccc1NC(=O)COC(=O)CN1C(=O)NC2(CCCC2)C1=O | -0.3 | 4.8 | -4.8 | 0.4 | x
CCn1c(C)nc2cc(C(=O)N/N=C(\C)c3ccc(OC)cc3O)ccc21 | -2.4 | 88.3* | -88.3 | -6.6 | -5.0
Cc1cc(NC(=O)c2cc(-c3ccccc3)on2)n(-c2ccccc2)n1 | -0.1 | -7.8 | 7.8 | -1.5 | -3.1
O=C(CN(C(=O)c1csnn1)c1ccccc1F)NC1CCCCC1 | -1.6 | x | x | 3.0 | -0.8
O=C(CCCC(=O)NN=Cc1ccc(Cl)cc1Cl)NN=Cc1ccc(Cl)cc1Cl | -1.1 | 96.1* | -96.1 | -3.2 | -0.7
O=C(N/N=C/c1cc(Br)ccc1O)c1ccncc1 | x | 120.3* | -120.3 | -9.3 | 112.9*
SMILES | CAL PDZ FP-1 | SR-BI DiI inh | SR-BI uptake up | dFosB activator | CAL PDZ FP-2
CC(=O)C1=C(O)C(=O)N(c2ccc(Br)cc2)C1c1ccc(Cl)cc1 (centres undefined) | -0.8 | 4.3 | -4.3 | -7.7 | -3.7
CCc1ccccc1NC(=O)CC1SCCNC1=O (centres undefined) | -1.4 | -26.8 | 26.8 | 0.1 | 32.0*
Cc1[nH]c2ccccc2c1C(=O)C(=O)NCc1cccs1 | -2.5 | -4.5 | 4.5 | 0.0 | -2.0
COc1ccc(C(C[N+](=O)[O-])c2c(-c3ccccc3)cc3ccccn23)cc1 (centres undefined) | -1.3 | 20.4 | -20.4 | -11.7 | 84.7*
COc1cc(/C=N/NC(N)=S)ccc1OCC(=O)Nc1ccc(C)c(C)c1 | 1.1 | 72.7* | -72.7 | -0.8 | 0.9
NC(=S)N/N=C\c1ccc(-c2cccc(Cl)c2Cl)o1 | -1.1 | 78.5* | -78.5 | 0.3 | -0.1
Cc1ccc2c(c1)N(C(=O)CCC(=O)NCCCN1CCOCC1)CCO2 | -0.8 | -57.1 | 57.1 | -1.2 | x
CC(=O)c1ccc(N2CCN(C(=O)c3ccc4ccccc4n3)CC2)cc1 | 0.3 | 9.2 | -9.2 | 7.2 | x
CC1=C(C)/C(=N\OS(=O)(=O)c2ccccc2)C=CC1=O | -0.9 | 86.5* | -86.6 | -3.3 | 0.5
Cc1c(NC(=O)Nc2ccc(Cl)cc2)c(=O)n(-c2ccccc2)n1C | -2.2 | 29.1 | -29.1 | 6.1 | -3.4
CCOc1cc2[nH]c(=O)n(CCC(=O)NCCc3ccc(OC)c(OC)c3)c(=O)c2cc1OCC | -0.5 | 16.0 | -16.0 | 0.7 | 61.6*
O=C(NCc1cccc(Cl)c1)C1CCC(=O)N(CCCN2CCCC2=O)C1 (centres undefined) | -0.1 | -6.7 | 6.7 | -2.1 | 70.0*
O=C(NNc1nc2ccc(Cl)cc2s1)c1cc(-c2cccs2)nc2ccccc12 | 0.1 | 89.4* | -89.4 | u | x
CC(C)c1ccc(C2c3[nH]c4ccccc4c3C[C@H]3C(=O)N(c4ccccc4C(=O)N4CCC[C@H]4C(=O)O)C(=O)N23)cc1 (some centres undefined) | -0.3 | -6.1 | 6.1 | -23.4 | -3.9
CCCCNc1c(-c2ccc(-c3ccc(OC)cc3)c(OC)c2)nc2ccccn12 | -0.8 | 86.8* | -86.8 | -2.9 | -4.0
CC(C)C[C@@H](CN1CCC[C@@H]1CN1C(=O)C(=O)NC[C@@H]1Cc1ccccc1)N1C[C@H](Cc2ccc(O)cc2)N(CC2CCCCC2)C(=O)C1=O | -0.8 | 6.4 | -6.4 | -23.0 | -3.2
CC(/C=N/NC(=O)c1nnn(-c2nonc2N)c1CN(C)C)=C\c1ccco1 | -2.1 | x | x | -13.7 | x
Cc1cccc(NC(=O)c2ccc(N(C)C3CCCCC3)c([N+](=O)[O-])c2)n1 | x | 85.5* | -85.5 | 3.5 | -3.4
Cc1ccc(S(=O)(=O)N2CCCC2)cc1C(=O)NCC(C)(C)N1CCOCC1 | -1.3 | -16.6 | 16.6 | -5.1 | x
CCc1c(C(=O)N/N=C/c2ccc(OCc3ccc(F)cc3)c(OC)c2)nnn1-c1nonc1N | -1.2 | 75.8* | -75.8 | u | -4.5
CC(=O)c1ccc(S(=O)(=O)Nc2cc3c(cc2C(C)=O)OCO3)cc1 | 0.5 | -19.5 | 19.5 | 4.3 | -3.3
